Article PMC8853157 (Medicinal Chemistry Research, 2022)
“Also recorded” adds a separate entry of the source.

Columns and labels:
[1] = biological target: LFA-1/ICAM-1 (Homo sapiens, UniProt P20701); assay: Jurkat T-cell adhesion assay; type: cell-based; details: for LFA-1/ICAM-1 antagonist activity in words / IC50 level in words: Jurkat T-cell adhesion assay; for LFA-1/ICAM-1 antagonist activity in words: compared with Lifitegrast
Procedure, shortened: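 Jurkat E6-1 cells (RPMI 1640, 5% FBS, 37 °C, 5% CO2) labeled with 8 μM BCECF for 15 min at room temperature. Cells (5 × 10^5/well) preincubated with compound for 30 min at 37 °C, then settled 1 h at 37 °C on recombinant human ICAM-1–Fc-coated wells. Titration 10−10–10−4 M in triplicate lanes. Non-adherent cells washed off; adherent-cell fluorescence read; IC50 by four-parameter logistic regression.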

[2] = test system: LFA-1/ICAM-1; details: read-out: previously reported IC50; HUT 78T cells; cited from earlier work
[3] = test system: dry eye mice model; assay: TUNEL staining of corneal epithelium in dry eye mice model; type: in vivo, C57/BL6 mice; details: for TUNEL positive (Cy3 labeled) cells in cornea, apoptosis: 14 days, vs dry eye model group
Procedure, shortened: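 Female C57/BL6 mice, 6–8 weeks, n=5/group. Dry eye induced over 14 days. Both eyes received 5 µL drops twice daily: test compound 5% or 7% W/V, vehicle, or 5% reference antagonist. Eyes then excised, OCT-embedded and cut into 6 µm frozen central sagittal sections. Sections TUNEL/DAPI-stained. TUNEL-positive cells counted in the central 200 µm corneal epithelial field at ×400. n=10 eyes/group; mean ± SEM.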

[4] = test system: dry eye mice model; assay: Dry eye mice model, overall effect; type: in vivo, C57/BL6 mice; details: 5% vs 7% (W/V) compound 1b, topical
Procedure, shortened: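 Female C57/BL6 mice (6–8 weeks, n = 5/group) were kept at RH 15, airflow 2 m/s and 21–23 °C for 14 days, with s.c. scopolamine hydrobromide (0.5 mg/0.2 ml) three times daily. Test compound (5% or 7% W/V) was given as 5 µL drops to both eyes twice daily. Read-outs were fluorescein score summed over five corneal regions, PAS goblet density and TUNEL; 10 eyes/group.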

[5] = test system: dry eye mice model; assay: Goblet cell density; type: in vivo, C57/BL6 mice; details: 14 days, vs dry eye model group
Procedure, shortened: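 Dry eye was induced in female C57/BL6 mice (6–8 weeks, n = 5/group) by RH 15, 2 m/s airflow, 21–23 °C and s.c. scopolamine hydrobromide (0.5 mg/0.2 ml) three times daily for 14 days. Eye drops (5 µL) went to both eyes twice daily. Central frozen sections (6 µm) were PAS-stained, and goblet cells per mm were counted by image analysis. Mean ± SEM, 10 eyes/group.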

LFA-1/ICAM-1 (Homo sapiens, UniProt P20701), sequence (P20701 26-1170): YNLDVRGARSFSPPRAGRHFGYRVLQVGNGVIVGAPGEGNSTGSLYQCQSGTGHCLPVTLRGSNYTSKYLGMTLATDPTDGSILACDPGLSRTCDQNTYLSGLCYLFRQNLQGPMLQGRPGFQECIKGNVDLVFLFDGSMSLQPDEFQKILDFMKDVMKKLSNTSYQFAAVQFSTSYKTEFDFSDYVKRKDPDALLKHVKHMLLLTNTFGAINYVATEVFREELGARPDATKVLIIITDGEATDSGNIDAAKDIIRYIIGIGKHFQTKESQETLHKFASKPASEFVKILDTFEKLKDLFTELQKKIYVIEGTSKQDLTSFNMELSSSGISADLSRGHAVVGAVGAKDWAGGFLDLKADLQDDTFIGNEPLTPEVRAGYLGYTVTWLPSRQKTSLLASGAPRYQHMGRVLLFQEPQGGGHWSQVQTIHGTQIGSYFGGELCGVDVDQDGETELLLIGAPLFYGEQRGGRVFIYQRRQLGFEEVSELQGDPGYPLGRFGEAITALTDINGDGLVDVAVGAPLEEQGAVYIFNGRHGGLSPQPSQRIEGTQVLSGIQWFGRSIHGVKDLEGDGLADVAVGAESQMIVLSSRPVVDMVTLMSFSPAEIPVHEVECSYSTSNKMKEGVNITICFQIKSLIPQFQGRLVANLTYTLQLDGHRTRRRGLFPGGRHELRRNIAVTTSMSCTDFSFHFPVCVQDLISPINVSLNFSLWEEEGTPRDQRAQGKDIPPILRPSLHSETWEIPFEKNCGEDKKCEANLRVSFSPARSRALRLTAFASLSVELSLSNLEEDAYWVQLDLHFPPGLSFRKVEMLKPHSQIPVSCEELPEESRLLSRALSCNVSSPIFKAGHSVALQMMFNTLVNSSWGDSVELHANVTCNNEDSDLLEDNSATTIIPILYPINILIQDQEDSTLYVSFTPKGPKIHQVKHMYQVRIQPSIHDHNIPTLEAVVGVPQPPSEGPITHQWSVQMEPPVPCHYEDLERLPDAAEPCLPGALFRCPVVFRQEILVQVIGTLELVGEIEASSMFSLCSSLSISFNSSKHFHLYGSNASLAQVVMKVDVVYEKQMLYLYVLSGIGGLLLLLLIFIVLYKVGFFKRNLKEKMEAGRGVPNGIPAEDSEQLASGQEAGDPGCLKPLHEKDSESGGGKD
LFA-1/ICAM-1 (Homo sapiens, UniProt P20701), sequence (P05107 23-769 partner): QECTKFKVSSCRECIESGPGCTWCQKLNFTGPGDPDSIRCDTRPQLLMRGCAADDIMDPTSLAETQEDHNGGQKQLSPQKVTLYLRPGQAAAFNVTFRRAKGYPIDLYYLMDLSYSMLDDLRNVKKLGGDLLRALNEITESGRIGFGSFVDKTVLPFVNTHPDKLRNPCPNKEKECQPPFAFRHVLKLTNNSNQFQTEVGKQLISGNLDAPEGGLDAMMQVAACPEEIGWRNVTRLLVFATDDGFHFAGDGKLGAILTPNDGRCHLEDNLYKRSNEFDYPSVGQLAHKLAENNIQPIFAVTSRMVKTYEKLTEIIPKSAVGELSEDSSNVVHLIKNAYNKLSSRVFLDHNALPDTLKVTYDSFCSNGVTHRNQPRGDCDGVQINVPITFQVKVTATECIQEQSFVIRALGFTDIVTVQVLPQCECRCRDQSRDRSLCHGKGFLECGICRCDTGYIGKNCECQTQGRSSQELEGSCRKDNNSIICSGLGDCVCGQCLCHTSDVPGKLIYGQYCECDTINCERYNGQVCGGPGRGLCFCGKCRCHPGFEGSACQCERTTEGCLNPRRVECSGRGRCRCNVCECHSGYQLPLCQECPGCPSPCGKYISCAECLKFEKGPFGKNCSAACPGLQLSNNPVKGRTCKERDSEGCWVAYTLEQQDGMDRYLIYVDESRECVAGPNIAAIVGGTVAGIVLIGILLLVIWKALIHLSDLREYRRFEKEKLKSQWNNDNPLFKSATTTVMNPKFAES

IC50 level in words [1]	SMILES	LFA-1/ICAM-1 antagonist activity in words [1]	other results
	C#Cc1cccc(C(=O)N2CCc3c(cc(Cl)c(C(=O)N[C@@H](Cc4cccc(S(C)(=O)=O)c4)C(=O)O)c3Cl)C2)c1 [Compound 1e, (S)-2-(2-(3-Ethynylbenzoyl)-5,7-dichloro-1,2,3,4-tetrahydroisoquinoline-6-carboxamido)-3-(3-(methylsulfonyl)phenyl)propanoic acid]	decreased LFA-1/ICAM-1 antagonist activity obviously	
several micromol levels	CS(=O)(=O)c1cccc(C[C@H](NC(=O)c2c(Cl)cc3c(c2Cl)CCN(C(=O)Cc2ccc4occc4c2)C3)C(=O)O)c1 [Compound 1c, (S)-2-(2-(2-(Benzofuran-5-yl)acetyl)-5,7-dichloro-1,2,3,4-tetrahydroisoquinoline-6-carboxamido)-3-(3-(methylsulfonyl)phenyl)propanoic acid]	certain LFA-1/ICAM-1 antagonist activity	
	CS(=O)(=O)c1cccc(C[C@H](NC(=O)c2c(Cl)cc3c(c2Cl)CCN(S(=O)(=O)c2ccc4ccoc4c2)C3)C(=O)O)c1 [Compound 1a, (S)-2-(2-(Benzofuran-6-ylsulfonyl)-5,7-dichloro-1,2,3,4-tetrahydroisoquinoline-6-carboxamido)-3-(3-(methylsulfonyl)phenyl)propanoic acid]	decreased LFA-1/ICAM-1 antagonist activity obviously	
	CS(=O)(=O)c1cccc(C[C@H](NC(=O)c2c(Cl)cc3c(c2Cl)CCN(C(=O)c2ccc4ccoc4c2)C3)C(=O)O)c1 [Lifitegrast, reference compound]		IC50 [2]: 9 nM; IC50 ([1]; IC50, Jurkat T-cell adhesion assay, text and Fig. 3): ~10.5 nM
	CS(=O)(=O)c1cccc(C[C@H](NC(=O)c2c(Cl)cc3c(c2Cl)CCN(C(=O)c2ccc4ncnn4c2)C3)C(=O)O)c1 [Compound 1d, (S)-2-(2-([1,2,4]Triazolo[1,5-a]pyridine-6-carbonyl)-5,7-dichloro-1,2,3,4-tetrahydroisoquinoline-6-carboxamido)-3-(3-(methylsulfonyl)phenyl)propanoic acid]	decreased LFA-1/ICAM-1 antagonist activity obviously	
	O=C(NC(Cc1ccc2c(c1)S(=O)(=O)CC2)C(=O)O)c1c(Cl)cc2c(c1Cl)CCN(C(=O)c1ccc3ccoc3c1)C2 (centres unmarked) [Compound 1g, 2-(2-(Benzofuran-6-carbonyl)-5,7-dichloro-1,2,3,4-tetrahydroisoquinoline-6-carboxamido)-3-(1,1-dioxido-2,3-dihydrobenzo[b]thiophen-6-yl)propanoic acid]	loss of activity	
several micromol levels	O=C(NC(Cc1ccc2ncccc2c1)C(=O)O)c1c(Cl)cc2c(c1Cl)CCN(C(=O)c1ccc3ccoc3c1)C2 (centres unmarked) [Compound 1f, 2-(2-(Benzofuran-6-carbonyl)-5,7-dichloro-1,2,3,4-tetrahydroisoquinoline-6-carboxamido)-3-(quinolin-6-yl)propanoic acid]		
	CS(=O)(=O)c1cccc(C[C@H](NC(=O)c2c(Cl)cc3c(c2Cl)CCN(C(=O)NCc2ccc4ccoc4c2)C3)C(=O)O)c1 [Compound 1b, (S)-2-(2-((Benzofuran-6-ylmethyl)carbamoyl)-5,7-dichloro-1,2,3,4-tetrahydroisoquinoline-6-carboxamido)-3-(3-(methylsulfonyl)phenyl)propanoic acid]	certain LFA-1/ICAM-1 antagonist activity	TUNEL positive (Cy3 labeled) cells in cornea, apoptosis ([3]; 5% (W/V) compound 1b): markedly decreased; also recorded: protective effect on apoptosis of ocular surface cells; anti-apoptotic effect compared with Lifitegrast treatment group ([3]; 5% or 7% compound 1b vs 5% Lifitegrast): weaker than that of Lifitegrast; TUNEL positive (Cy3 labeled) cells in cornea, apoptosis ([3]; 7% (W/V) compound 1b): markedly decreased; also recorded: protective effect on apoptosis of ocular surface cells; difference in effect between the two concentrations [4]: no statistical difference in the effect between 5% and 7%; density of goblet cells on conjunctival epithelium ([5]; 5% (W/V) compound 1b): significantly increased the density of goblet cells; also recorded: significantly increased goblet cell density; density of goblet cells on conjunctival epithelium ([5]; 7% (W/V) compound 1b): significantly increased the density of goblet cells; also recorded: significantly increased goblet cell density
several micromol levels	O=C1CCc2ccc(CC(NC(=O)c3c(Cl)cc4c(c3Cl)CCN(C(=O)c3ccc5ccoc5c3)C4)C(=O)O)cc2N1 (centres unmarked) [Compound 1h, 2-(2-(Benzofuran-6-carbonyl)-5,7-dichloro-1,2,3,4-tetrahydroisoquinoline-6-carboxamido)-3-(2-oxo-1,2,3,4-tetrahydroquinolin-7-yl)propanoic acid]		
